# Where two headings read alike, the source gives them in different places.
# Assays:
# B16F10 xenografts = settings: cited from earlier work
# SK-MEL-3 tumors = assay: Effect of [^131I]MIP-1145 on SK-MEL-3 tumor growth and survival; assay type: in vivo, athymic nude mice; settings: multiple doses, 25 MBq or 2.5 GBq/m^2
# [1] = Pharmacokinetics and gamma camera imaging in cynomolgus monkeys; assay type: in vivo
# In short: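 Four cynomolgus monkeys (2 female, 2 male), Telazol-anaesthetised, received 185 MBq radiotracer iv without thyroid blockade. Serial anterior/posterior gamma-camera imaging was performed. Blood was drawn at 5, 30, 60, 120 and 360 min and at 24, 48 and 72 h. Urine was pooled over 0–6, 6–24, 24–48 and 48–72 h. Analysis was non-compartmental, with CL = dose/AUC and Vss = MRT × CL.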
# SK-MEL-3 xenografts = assay: Tissue distribution in mice bearing SK-MEL-3 xenografts; assay type: in vivo, NCr^nu/nu mice; settings: SK-MEL-3 xenograft mice; for Tissue distribution: Blood: tail vein
# In short: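 Male athymic NCr nu/nu mice received 0.25 mL of cells (8 × 10⁶/mL in 1:1 D-PBS-glucose-pyruvate/Matrigel) into the right hind flank. Tumours were used at 100–500 mm³ (~21 days). Tail-vein bolus of ~74 KBq tracer in 0.05 mL; n = 5 per time point. Mice were killed by CO₂ at 1, 4 and 24 h. Organs and tumour were weighed wet and gamma-counted; results are %ID/g, mean ± SD.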
# [2] = Projected human dosimetry extrapolated from cynomolgus monkey scintigraphy; assay type: in vivo, cynomolgus monkeys
# In short: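 Regions of interest (total body, lung, kidney, thyroid, eye) were drawn on anterior/posterior monkey images at each time point. Uptake was normalised to % total body dose, with the first pre-voiding image set as 100%. Time integrals went into OLINDA/EXM: adult male phantom, 4.8 h bladder voiding interval, unit-density sphere model for eye. The intestine margin is referenced to a 45 Gy limit at 4.7 GBq/70 kg.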
# [3] = both, cynomolgus monkey, blood, iv, 185 MBq
# [4] = at anticipated human dose 4.7 GBq/70 kg patient
# [5] = extrapolated from cynomolgus monkeys
smiles,measurement,setting,value
"CCN(CC)CCNC(=O)c1cc(I)c(NC(=O)c2ccc(F)cc2)cc1OC [[^131I]MIP-1145, N-(2-diethylamino-ethyl)-4-(4-fluoro-benzamido)-5-iodo-2-methoxy-benzamide]",Tumor uptake,B16F10 xenografts; specific activity 55.5 GBq/mmol,9.28 ± 2.24 %ID/g
same,Tumor uptake,B16F10 xenografts; specific activity 55.5 TBq/mmol,10.17 ± 1.81 %ID/g
same,Duration of response,SK-MEL-3 tumors,over 125 days
same,MRT,[1]; [3],47 ± 5 h
same,Vd,[1]; [3],19 ± 3 L
same,clearance,[1]; [3],6.67 mL/min
same,Injected dose recovered in the urine,"[1]; cynomolgus monkeys, by 72 hours post-injection",28%
same,Tissue distribution: Adipose,SK-MEL-3 xenografts; 1 hour,4.15 ± 2.89 %ID/g
same,Tissue distribution: Bone,SK-MEL-3 xenografts; 1 hour,1.71 ± 0.28 %ID/g
same,Tissue distribution: Brain,SK-MEL-3 xenografts; 1 hour,0.82 ± 0.06 %ID/g
same,Tissue distribution: Heart,SK-MEL-3 xenografts; 1 hour,2.36 ± 0.18 %ID/g
same,Tissue distribution: Kidneys,SK-MEL-3 xenografts; 1 hour,16.55 ± 0.52 %ID/g
same,Tissue distribution: Large Intestine,SK-MEL-3 xenografts; 1 hour,2.93 ± 0.54 %ID/g
same,Tissue distribution: Liver,SK-MEL-3 xenografts; 1 hour,7.94 ± 1.12 %ID/g
same,Tissue distribution: Lungs,SK-MEL-3 xenografts; 1 hour,9.70 ± 1.28 %ID/g
same,Tissue distribution: Skeletal Muscle,SK-MEL-3 xenografts; 1 hour,1.39 ± 0.16 %ID/g
same,Tissue distribution: Small Intestine,SK-MEL-3 xenografts; 1 hour,15.19 ± 1.50 %ID/g
same,Tissue distribution: Spleen,SK-MEL-3 xenografts; 1 hour,7.26 ± 1.18 %ID/g
same,Tissue distribution: Stomach,SK-MEL-3 xenografts; 1 hour,12.85 ± 2.53 %ID/g
same,Tissue distribution: Testes,SK-MEL-3 xenografts; 1 hour,1.51 ± 0.18 %ID/g
same,Tissue distribution: Tumor,SK-MEL-3 xenografts; 1 hour,3.77 ± 1.68 %ID/g
same,Tissue distribution: Blood,SK-MEL-3 xenografts; 1 hour post-injection,0.75 ± 0.12 %ID/g
same,Tissue distribution: Adipose,SK-MEL-3 xenografts; 4 hours,1.03 ± 0.26 %ID/g
same,Tissue distribution: Bone,SK-MEL-3 xenografts; 4 hours,0.95 ± 0.14 %ID/g
same,Tissue distribution: Brain,SK-MEL-3 xenografts; 4 hours,0.19 ± 0.02 %ID/g
same,Tissue distribution: Heart,SK-MEL-3 xenografts; 4 hours,1.32 ± 0.18 %ID/g
same,Tissue distribution: Kidneys,SK-MEL-3 xenografts; 4 hours,13.12 ± 2.68 %ID/g
same,Tissue distribution: Large Intestine,SK-MEL-3 xenografts; 4 hours,18.91 ± 3.84 %ID/g
same,Tissue distribution: Liver,SK-MEL-3 xenografts; 4 hours,5.18 ± 0.59 %ID/g
same,Tissue distribution: Lungs,SK-MEL-3 xenografts; 4 hours,6.87 ± 1.33 %ID/g
same,Tissue distribution: Skeletal Muscle,SK-MEL-3 xenografts; 4 hours,0.73 ± 0.16 %ID/g
same,Tissue distribution: Small Intestine,SK-MEL-3 xenografts; 4 hours,17.21 ± 2.05 %ID/g
same,Tissue distribution: Spleen,SK-MEL-3 xenografts; 4 hours,3.75 ± 0.60 %ID/g
same,Tissue distribution: Stomach,SK-MEL-3 xenografts; 4 hours,10.74 ± 2.52 %ID/g
same,Tissue distribution: Testes,SK-MEL-3 xenografts; 4 hours,1.07 ± 0.09 %ID/g
same,Tissue distribution: Tumor,SK-MEL-3 xenografts; 4 hours,8.82 ± 3.55 %ID/g
same,Tumor:blood ratio,SK-MEL-3 xenografts; 4 hours post-injection,25.2
same,Tissue distribution: Blood,SK-MEL-3 xenografts; 4 hours post-injection,0.35 ± 0.04 %ID/g
same,Tissue distribution: Adipose,SK-MEL-3 xenografts; 24 hours,0.09 ± 0.05 %ID/g
same,Tissue distribution: Bone,SK-MEL-3 xenografts; 24 hours,0.09 ± 0.08 %ID/g
same,Tissue distribution: Brain,SK-MEL-3 xenografts; 24 hours,0.01 ± 0.01 %ID/g
same,Tissue distribution: Heart,SK-MEL-3 xenografts; 24 hours,0.04 ± 0.03 %ID/g
same,Tissue distribution: Kidneys,SK-MEL-3 xenografts; 24 hours,0.51 ± 0.18 %ID/g
same,Tissue distribution: Large Intestine,SK-MEL-3 xenografts; 24 hours,2.24 ± 0.67 %ID/g
same,Tissue distribution: Liver,SK-MEL-3 xenografts; 24 hours,0.50 ± 0.07 %ID/g
same,Tissue distribution: Lungs,SK-MEL-3 xenografts; 24 hours,0.29 ± 0.08 %ID/g
same,Tissue distribution: Skeletal Muscle,SK-MEL-3 xenografts; 24 hours,0.03 ± 0.02 %ID/g
same,Tissue distribution: Small Intestine,SK-MEL-3 xenografts; 24 hours,1.03 ± 0.24 %ID/g
same,Tissue distribution: Spleen,SK-MEL-3 xenografts; 24 hours,0.12 ± 0.03 %ID/g
same,Tissue distribution: Stomach,SK-MEL-3 xenografts; 24 hours,1.41 ± 0.53 %ID/g
same,Tissue distribution: Testes,SK-MEL-3 xenografts; 24 hours,0.22 ± 0.02 %ID/g
same,Tissue distribution: Tumor,SK-MEL-3 xenografts; 24 hours,5.91 ± 3.94 %ID/g
same,Tumor:blood ratio,SK-MEL-3 xenografts; 24 hours post-injection,197
same,Tissue distribution: Blood,SK-MEL-3 xenografts; 24 hours post-injection,0.03 ± 0.00 %ID/g
same,Margin of lower large intestine dose below the allowable exposure limit of 45 Gy,[2]; [4],3.3 times
same,Radiation absorbed dose to the lower large intestine,[2]; [4],13.3 Gy
same,Radiation dose to the eye,[2]; [4],6.1 Gy
same,Effective Dose,[2]; [5],1.40E+00 ± 6.30E-01 mGy/MBq
same,Effective Dose Equivalent,[2]; [5],9.20E-01 ± 3.70E-01 mGy/MBq
same,Projected human organ radiation absorbed dose: Brain,[2]; [5],7.00E-02 ± 1.50E-02 mGy/MBq
same,Projected human organ radiation absorbed dose: Breasts,[2]; [5],6.40E-02 ± 1.40E-02 mGy/MBq
same,Projected human organ radiation absorbed dose: Eyes,[2]; [5],1.30E+00 ± 6.70E-01 mGy/MBq
same,Projected human organ radiation absorbed dose: Gallbladder Wall,[2]; [5],1.20E-01 ± 1.90E-02 mGy/MBq
same,Projected human organ radiation absorbed dose: Heart Wall,[2]; [5],8.00E-02 ± 1.80E-02 mGy/MBq
same,Projected human organ radiation absorbed dose: Kidneys,[2]; [5],1.10E-01 ± 7.70E-02 mGy/MBq
same,Projected human organ radiation absorbed dose: Liver,[2]; [5],8.60E-02 ± 1.70E-02 mGy/MBq
same,Projected human organ radiation absorbed dose: Lungs,[2]; [5],6.70E-02 ± 2.00E-02 mGy/MBq
